Experimental data from ChEMBL document CHEMBL4513216, “Probing the Open Global Health Chemical Diversity Library for Multistage-Active Starting Points for Next-Generation Antimalarials” (ACS Infect Dis, 2020).

Experiment: Toxicity liver stage against HepG2, at 10uM
Format: cell-based
Set-up: test concentration 10 uM, cell line HepG2-A16-CD81EGFP
Details: human, HepG2-A16-CD81EGFP cells; read-out: INHIBITION
Method in brief: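 Uninfected HepG2-A16-CD81EGFP cells, 3 × 10^3 per well, 1536-well, plated on prespotted compound at 10 μM final, parasite-free screening media added to match infected plates; puromycin 10 μM positive, DMSO 0.5% negative; run in parallel with 48 h PbLuc assay at 37 °C, 5% CO2; viability by CellTiter-Glo luminescence, normalized to controls.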

Point of comparison: `CC(C)S(=O)(=O)N1CCC(Cc2cccc(C(=O)O)c2)C1` (stereo not given), cytotoxicity at 10 µM 1.31%. Against it:
- COc1ccc(-c2csc(N)c2C#N)cc1OC — lower, -2.46%
- COc1ccnc(N2CCN(CC(=O)N3CCOCC3)CC2)n1 — lower, -7.37%
- C[C@@H](NCc1cccc(Cl)c1)c1onc(-c2ccccc2)c1C(=O)O — lower, -4.98%
- O=C1N[C@@H]2CCN(C(=O)c3ccccc3)[C@@H]2C(=O)N1c1ccc(F)cc1 — higher, 7.62%
- O=C(NCc1ccco1)c1cccc(C(=O)NCc2ccco2)n1 — higher, 5.7%
- CCCc1cc(=O)[nH]c2nnc(SCC(N)=O)n12 — higher, 13.8%
- CC1(C)OCC2(CO1)CN(C(=O)c1ccccc1Br)C2 — lower, -7.31%
- NC1CCc2c(ccc(=O)n2Cc2ccncc2)C1 (stereo not given) — lower, -4.16%
- CC1c2ncc(COCC3CCCC3)n2CCN1S(=O)(=O)N(C)C (stereo not given) — higher, 14.6%
- O=C(CCO)N1CCC2(CCc3ccc(-c4ccoc4)cc32)CC1 — higher, 16.1%
- CC(NC(=O)N1CCN(c2ccc(Cl)cc2)CC1)C(=O)N1CCSCC1 (stereo not given) — higher, 25.4%
- O=C(COc1coc(CN2CCCCCC2)cc1=O)c1ccccc1 — higher, 4.21%
- CNC(=O)C1Cn2ccnc2C2(CCN(CCF)CC2)O1 (stereo not given) — lower, -12.6%
- Cc1cc(C(=O)Nc2cnn(CC(F)(F)F)c2)nc(N(C)C)n1 — lower, -2.89%
- O=C(COCc1nc(-c2ccncc2)no1)N1CCOCC1 — lower, -7.08%
- COc1ccccc1NC(=O)c1cnc(C2CCN(C(C)=O)C2)nc1C (stereo not given) — higher, 6.42%
- Cc1ccc2nc(C(=O)N(C)[C@@H]3CC[C@@H](N4CCCC4)[C@@H]3O)cn2c1 — higher, 1.67%
- CC(=O)N1CCC(c2cncc(Cl)n2)CC1 — higher, 3.8%
- CN(C)c1nc(O)cc(C2CCN(C(=O)Cc3ccccn3)C2)n1 (stereo not given) — lower, -0.399%
- Cc1cc(Nc2cnccn2)nc(C2CCCN(CCO)C2)n1 (stereo not given) — lower, -5.87%
- CC(=O)N1CCC(c2ncc3c(n2)CCN(C(=O)c2ccccc2)C3)C1 (stereo not given) — lower, -8.69%
- NC(=O)C1(CCCc2ccncc2)CCCN1 (stereo not given) — lower, -21.5%
- C=Cn1cc(CN2CCc3nc(-c4cccnc4)nc(O)c3C2)c(C)n1 — lower, -6.94%
- CC(=O)N1CCN(c2ccnc(C)n2)CC(COc2ccccc2)C1 (stereo not given) — lower, -6.16%
- CCc1cc(C(=O)N2CCCC2c2nc(O)cc(CC)n2)on1 (stereo not given) — lower, -7%
- O=C(C[S+]([O-])c1ccc(F)c(F)c1)NCc1cc(F)cc(F)c1 (stereo not given) — higher, 5.58%
- O=C(CS(=O)(=O)Cc1csc(-c2ccc(F)cc2)n1)NCC1CC1 — lower, -3.06%
- Cc1ccc(F)cc1S(=O)(=O)NCc1[nH]ncc1Br — higher, 10.3%
- O=C(NCc1cc(-c2ccccc2)no1)NCC1CCCO1 (stereo not given) — lower, -3.01%
- Cc1ccc(N2CCCN(C(=O)CCc3ccsc3)CC2)nn1 — lower, -2.22%
- CN1CCN(CCOc2ccc(NC(=O)c3cnc[nH]3)cc2)CC1 — lower, 0.71%
- Cc1ccc(CC(NC(=O)Cn2cnnn2)c2ccccn2)cc1 (stereo not given) — higher, 1.72%
- Cc1ncccc1C(=O)NC1CC(=O)N(CC(F)(F)F)C1 (stereo not given) — lower, 1.2%
- Cc1cccc(C(=O)N2CCSCC2)c1NC(=O)c1ccsc1 — higher, 3.85%
- COc1ccc(-c2nc(CCNC(=O)NCC3CCOC3)co2)cc1 (stereo not given) — lower, -3.1%
- COC(=O)N1CCCC(NC(=O)NCc2csc(C)n2)C1 (stereo not given) — higher, 3.93%
- Cc1ccc(-n2cnnn2)cc1NCC(=O)Nc1ccccc1Cl — higher, 7.95%
- CC(C)Cc1cc(NC(=O)c2ccc3[nH]nnc3c2)n(C)n1 — lower, -7%
- CN(C)c1nccc(CNC(=O)NCc2ccco2)n1 — lower, -2.48%
- O=C(NCc1ccon1)N1CCC(n2ccc(C(F)(F)F)n2)CC1 — lower, -0.0817%
- O=C(NCc1cccnc1)NC1CCCN(c2ncccn2)C1 (stereo not given) — lower, -2.5%
- CC(=O)NCCNC(=O)CN1CCCC1Cn1nc(C)nc1C (stereo not given) — lower, -1.26%
- COCC(O)CNC(=O)Nc1c(F)cc(F)cc1-c1ccccc1 (stereo not given) — lower, -4.17%
- CC(=O)N1Cc2ccccc2CC1C(=O)Nc1ccc(N(C)C)cn1 (stereo not given) — lower, -1.92%
- CCCOC1CCCN(C(=O)c2csc(S(N)(=O)=O)c2)C1 (stereo not given) — lower, -5.45%
- CS(=O)(=O)CCNCc1ccc(OCc2ccncc2)cc1 — lower, -134%
- COc1ccccc1C1(CNCc2ccc([S+](C)[O-])cc2)CC1 (stereo not given) — higher, 7.56%
- CC(C)c1noc(CNc2ccc(OC(F)F)cc2OC(F)F)n1 — higher, 23.6%
- O=C(NCc1nncn1C1CC1)c1ccc(F)c(COCC2CC2)c1 — higher, 10.2%
- Cc1csc(C(C)(C)NCC(=O)N2CCCC(C(N)=O)C2)n1 (stereo not given) — higher, 5.73%
- CCc1nnsc1C(=O)N(C)Cc1ccco1 — lower, -45%
- Cc1ccn(-c2ccc(NCc3ccnc(N4CCCCC4)c3)nn2)n1 — lower, -0.715%
- Cc1noc(C2CCN(C(=O)c3c(C)noc3C)CC2)n1 — higher, 5.65%
- CN(C)C(=O)CNC(=O)c1cc(Br)c2c(c1)OCCO2 — higher, 16.4%
- COc1ccc(-n2cnnc2SCC(C)(C)O)cn1 — higher, 13.5%
- Cc1cc(CN(C)C(=O)NC(C)c2nncn2C)no1 (stereo not given) — higher, 8.79%
- CCCOCC(=O)NC1CCc2nc(C)cn2C1 (stereo not given) — lower, -2.88%
- COCCN1CCO[C@@H]2CN(C(=O)c3ccc4[nH]ccc4c3)CC[C@@H]2C1 — lower, -110%
- CC(=O)N1CCCN(C(=O)Nc2ccccc2N2CCOC2=O)CC1 — lower, 0.334%
- COc1cc(CN2CC[C@@H](N3CCCCCC3)[C@H](O)C2)cc(Cl)c1OC — lower, -1.47%
- COCC(=O)N1C[C@H]2CNC[C@@]2(C(=O)NCc2nc(C)cc(C)n2)C1 — higher, 14.7%
- O=C(O)C1(n2ccc(-c3ccco3)n2)CCN(Cc2cccnc2)CC1 — lower, -131%
- Cc1cc(CN2CCC(C(=O)O)(n3ccc(-c4ccco4)n3)CC2)on1 — lower, -131%
- COc1nc(C)c(C(=O)N2CCc3[nH]nc(C4CCCC4)c3C2)s1 — higher, 7.51%
- Cc1cnn(CC(=O)N2CCC3(CCC(=O)N(CCCO)C3)CC2)c1 — lower, -9.44%
- Cc1nccn1CCC1CCCCN1Cc1ccc(O)cc1Cl (stereo not given) — lower, -4.23%
- Cc1noc(C)c1CCNc1nccc(CCC(F)(F)F)n1 — lower, -158%
- CCC(CO)n1cnc2scc(C)c2c1=O (stereo not given) — lower, -7.37%
- Cc1ccc(NCCCc2c(C)noc2C)nn1 — higher, 8.12%
- Cn1nccc1CNC(=O)Cn1nc(C(F)(F)F)cc1C1CC1 — lower, -6.36%
- NC(=O)C1(CCCc2cccnc2)CCCN(c2ncccn2)C1 (stereo not given) — higher, 3.61%
- Cc1nccn1C1CCCN(C(=O)CCOCC(F)(F)F)C1 (stereo not given) — lower, -11.4%
- CNc1snc(C)c1C(=O)N1CCC(Nc2ccc(C)nn2)CC1 — lower, -8.27%
- Cc1ccc(NC2CCN(C(=O)c3c(C)nn(C)c3Cl)CC2)nn1 — lower, -11.6%
- CSCCCN1CCCC1c1noc(C(C)C)n1 (stereo not given) — lower, -12.5%
- CC(NC(=O)CCc1ccsc1)c1ccc2c(c1)NC(=O)CO2 (stereo not given) — lower, -6.16%
- COc1ccc(C2CCCCCN2CCCNS(C)(=O)=O)cc1 (stereo not given) — lower, -6.07%
- Cc1csc(N2CCN(C(=O)c3c(C)oc(C)c3C)CC2)n1 — lower, -14%
- CC(=O)NC1CCCN(C(=O)NCc2ccc(-n3cccn3)cc2)C1 (stereo not given) — lower, -11.8%
- O=C(NCCc1coc(-c2ccc(F)cc2)n1)NC1CC1 — lower, -3.24%
- Cc1cc(OCC(=O)N2CCCC(c3nc(C)c(C)s3)C2)no1 (stereo not given) — lower, -16.4%
- Cc1nc(C(=O)N2CCCC2c2c(C)nn(C)c2Cl)ccc1C#N (stereo not given) — lower, -12.8%
- CCOC(=O)C1CCN(Cc2csc(-c3ccc(C)o3)n2)CC1 — lower, -11.4%
- CC(C)c1nc2n(n1)CC(NCc1nc(-c3ccccn3)no1)CC2 (stereo not given) — lower, -5.08%
- O=C(O)C1CCCCN1C(=O)c1cccc(C(F)(F)F)c1 (stereo not given) — lower, -5.95%
- COc1ccccc1CC(=O)N1CCC(NCc2c[nH]nc2C)CC1 — lower, -13.5%
- O=C(NCCNc1ncccn1)Nc1cc(C(F)(F)F)c[nH]c1=O — lower, -4.69%
- Cc1cnn(C2CCCN(C(=O)CCCNc3ncccn3)C2)c1 (stereo not given) — lower, -3.27%
- CCc1cccc(OCC(=O)N2CCCC(n3cncn3)C2)c1 (stereo not given) — lower, -7.62%
- COc1c(C2CCCN2C(=O)c2ccnc(N(C)C)c2)c(C)nn1C (stereo not given) — higher, 1.9%
- O=C(CN1CCC(c2cc(=O)n3c(n2)CCCCC3)C1)N1CCCCC1 (stereo not given) — lower, -22.8%
- Cc1ccccc1C(=O)N1CCOCC1CN(C)C (stereo not given) — lower, -2.1%
- CN1CCC(CN2CCC3(CCCN(Cc4ccoc4)C3)C2=O)CC1 (stereo not given) — lower, -12.9%
- Fc1ccc(CN2CCC(F)(F)C3(CCN(c4cnccn4)C3)C2)cc1 (stereo not given) — higher, 8.62%
- CNC(=O)CNCc1c[nH]nc1-c1cc2ccccc2o1 — higher, 6.7%
- COCc1cncc2c1CCN(Cc1cccs1)C2 — lower, -0.95%
- O=C(Cc1ccccc1)N1CCC2(CCN2Cc2ccc(F)cc2)C1 (stereo not given) — higher, 2.17%
- O=C1[C@H]2CN(C(=O)[C@H]3CCCO3)C[C@H]2CN1CCN1CCCC1 — lower, -3.66%
- CN(Cc1cncnc1)Cc1cn2c(n1)CN(C1CCOC1)CC2 (stereo not given) — lower, -9.36%
- CC(C)N1CCO[C@H]2CN(C(=O)c3ccncc3F)C[C@H]21 — lower, -146%
- NC(=O)COc1ccc(CNCc2cc(F)ccc2F)cc1 — higher, 18.5%
- CN(C)C(=O)[C@H]1C[C@H]2OCC[C@H]2N(CCOc2ccc(Cl)cc2)C1 — lower, -115%
- CCN1CC(=O)NCC12CCN(C(=O)c1ccco1)C2 (stereo not given) — lower, -2.86%
- O=C(c1cccc(F)c1)N1CCC2(CC1)CC(N1CCOCC1)C2 — lower, -8.02%
- O=S(=O)(N[C@@H]1CCO[C@]2(CCN(CC3CCOCC3)C2)C1)C1CC1 — lower, -142%
- CN1CC(=O)N(c2cccc(F)c2)CC12CCN(Cc1cccnc1)C2 (stereo not given) — higher, 9.69%
- O=C(Nc1ccc(F)cc1)N1C[C@@H]2C[C@H](C(=O)N3CCOCC3)[C@H](C1)O2 — higher, 3.41%
- COCCN1C(=O)[C@@H]2CC[C@H]1CN(S(=O)(=O)c1ccc(OC)cc1)C2 — higher, 6.35%
- O=C1C[C@@H]2CC[C@H](CN1)N2C(=O)CCCc1ccc(Cl)cc1 — lower, -7.05%
